# Source: ChEMBL document CHEMBL1131201, “N-(benzyloxycarbonyl)glycine esters and amides as new anticonvulsants” (J Med Chem, 1998)
# Assays:
# [1] = test system: Mus musculus; experiment: Compound was tested for anticonvulsant activity in maximal electroshock seizure(MES) test after 3 hours upon intraperitoneal administration to mice at a dose of 114 mg/kg; Animals protected / Animals tested = 4/8; type: functional
# In short: (§1)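 Male OF1 mice (15-25 g), free access to water only during testing. Compound given ip and maximal electroshock applied at 30 min or 3 h. Typically 8-10 mice per compound, dose and time point. Screening at initial 0.4 mmol/kg, scored as protected/tested.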
# [2] = test system: Mus musculus; experiment: Compound was tested for anticonvulsant activity in maximal electroshock seizure(MES) test after 30 min upon intraperitoneal administration to mice at a dose of 114 mg/kg; Animals protected / Animals tested = 3/10; type: functional; in short: as §1
# [3] = Lipophilicity value was evaluated; type: physicochemical; conditions: RP-HPLC
# In short: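 Lipophilicity by RP-HPLC on a C18 column at 1.0 mL/min. Mobile phases were 10-50% […] with 50-90% 0.01 M phosphate buffer pH 7.4. Triplicate runs per eluent. log k_o extrapolated from at least four eluent compositions. ClogP also calculated.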
# [4] = test system: Mus musculus; experiment: Compound was tested for anticonvulsant activity in maximal electroshock seizure(MES) test after 3 hours upon intraperitoneal administration to mice; type: functional; conditions: ip; in short: as §1
# [5] = test system: Mus musculus; experiment: Compound was tested for anticonvulsant activity in maximal electroshock seizure(MES) test after 30 min upon intraperitoneal administration to mice; type: functional; conditions: ip, 0.5 h; in short: as §1
# [6] = test system: Mus musculus; experiment: Compound was tested for anticonvulsant activity in maximal electroshock seizure(MES) test after 30 min upon intraperitoneal administration to mice at a dose of 84 mg/kg; Animals protected / Animals tested = 2/8; type: functional; in short: as §1
# [7] = test system: Mus musculus; experiment: Percent of the tonic seizures after 3h in the 3-mercaptopropionic acid test in mice at a dose of 209 mg/kg, ip; type: functional; conditions: route intraperitoneal
# In short: (§2)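 Male NMRI mice (18-25 g). Compound in DMSO given ip at 2 mL/kg. 3-Mercaptopropionic acid 40 mg/kg ip in saline given 30 min or 3 h later. Tonic seizures recorded and expressed as % of animals.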
# [8] = test system: Mus musculus; experiment: Percent of the tonic seizures after 3h in the 3-mercaptopropionic acid test in mice at a dose of 418mg/kg, ip; type: functional; in short: as §2
# [9] = test system: Mus musculus; experiment: Percent of the tonic seizures after 30 min in the 3-mercaptopropionic acid test in mice at a dose of 418 mg/kg, ip; type: functional; conditions: route intraperitoneal; in short: as §2
# [10] = test system: Mus musculus; experiment: The average latency on the onset of the seizures compared to the controls after 30 min in the strychnine test in mice at a dose of 209 mg/kg; type: functional
# In short: (§3)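 Male NMRI mice (18-25 g). Compound in DMSO given ip at 2 mL/kg. Strychnine chlorhydrate in saline (1.2 mg/mL, 1 mL/kg) given sc 30 min or 3 h later, with 30 min observation. Seizure onset latency expressed as % of the mean control latency (mean ± SD, n = 8-10).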
# [11] = test system: Mus musculus; experiment: The average latency on the onset of the seizures compared to the controls after 3 hr in the strychnine test in mice at a dose of 209 mg/kg; type: functional; in short: as §3
# [12] = test system: Mus musculus; experiment: Percent of the tonic seizures after 30 min in the 3-mercaptopropionic acid test in mice at a dose of 209 mg/kg, ip; type: functional; conditions: route intraperitoneal; in short: as §2
# [13] = test system: Mus musculus; experiment: Compound was tested for anticonvulsant activity in maximal electroshock seizure(MES) test after 30 min upon intraperitoneal administration to mice at a dose of 89 mg/kg; Animals protected / Animals tested = 2/8; type: functional; in short: as §1
# [14] = test system: Mus musculus; experiment: Compound was tested for anticonvulsant activity in maximal electroshock seizure(MES) test after 3 hours upon intraperitoneal administration to mice at a dose of 750 mg/kg; type: functional; conditions: ip; in short: as §1
# [15] = test system: Mus musculus; experiment: The average latency on the onset of the seizures compared to the controls after 30 min in the strychnine test in mice at a dose of 220 mg/kg; type: functional; in short: as §3
# [16] = test system: Mus musculus; experiment: The average latency on the onset of the seizures compared to the controls after 3h in the strychnine test in mice at a dose of 220 mg/kg; type: functional; in short: as §3
# [17] = test system: Mus musculus; experiment: Compound was tested for anticonvulsant activity in maximal electroshock seizure(MES) test after 3 hours upon intraperitoneal administration to mice at a dose of 106 mg/kg; Animals protected / Animals tested = 4/8; type: functional; in short: as §1
# [18] = test system: Mus musculus; experiment: Compound was tested for anticonvulsant activity in maximal electroshock seizure(MES) test after 3 hours upon intraperitoneal administration to mice at a dose of 116 mg/kg; Animals protected / Animals tested = 3/8; type: functional; in short: as §1
# [19] = test system: Mus musculus; experiment: Ratio of the animals protected to animals tested after 30 min. in the MES test after intraperitoneal administration to mice at a dose of 150 mg/kg; Animals protected / Animals tested = 2/10; type: functional; in short: as §1
# [20] = test system: Mus musculus; experiment: Ratio of the animals protected to animals tested after 3h in the MES test after intraperitoneal administration to mice at a dose of 150 mg/kg; Animals protected / Animals tested = 3/8; type: functional; in short: as §1
# [21] = test system: Mus musculus; experiment: Compound was tested for anticonvulsant activity in maximal electroshock seizure(MES) test after 30 min upon intraperitoneal administration to mice at a dose of 120 mg/kg; Animals protected / Animals tested = 4/10; type: functional; in short: as §1
# [22] = test system: Mus musculus; experiment: Compound was tested for anticonvulsant activity in maximal electroshock seizure(MES) test after 3 hours upon intraperitoneal administration to mice at a dose of 120 mg/kg; Animals protected / Animals tested = 6/9; type: functional; in short: as §1
# [23] = test system: Mus musculus; experiment: Ratio of the animals protected to animals tested after 3h in the MES test after intraperitoneal administration to mice at a dose of 150 mg/kg; Animals protected / Animals tested = 5/10; type: functional; in short: as §1
# [24] = test system: Mus musculus; experiment: Ratio of the animals protected to animals tested after 30 min. in the MES test after intraperitoneal administration to mice at a dose of 150 mg/kg; Animals protected / Animals tested = 1/8; type: functional; in short: as §1
# [25] = test system: Mus musculus; experiment: Compound was tested for anticonvulsant activity in maximal electroshock seizure(MES) test after 30 min upon intraperitoneal administration to mice at a dose of 120 mg/kg; Animals protected / Animals tested = 0/8; type: functional; in short: as §1
# [26] = test system: Mus musculus; experiment: Compound was tested for anticonvulsant activity in maximal electroshock seizure(MES) test after 3 hours upon intraperitoneal administration to mice at a dose of 89 mg/kg; Animals protected / Animals tested = 4/10; type: functional; in short: as §1
# [27] = test system: Mus musculus; experiment: Compound was tested for anticonvulsant activity in maximal electroshock seizure(MES) test after 30 min upon intraperitoneal administration to mice at a dose of 89 mg/kg; Animals protected / Animals tested = 3/8; type: functional; in short: as §1
# [28] = test system: Mus musculus; experiment: Compound was tested for anticonvulsant activity in maximal electroshock seizure(MES) test after 30 min upon intraperitoneal administration to mice at a dose of 120 mg/kg; Animals protected / Animals tested = 1/8; type: functional; in short: as §1
# [29] = test system: Mus musculus; experiment: Compound was tested for anticonvulsant activity in maximal electroshock seizure(MES) test after 3 hours upon intraperitoneal administration to mice at a dose of 166 mg/kg; Animals protected / Animals tested = 6/9; type: functional; in short: as §1
# [30] = test system: Mus musculus; experiment: The average latency on the onset of the seizures compared to the controls after 30 min in the strychnine test at a dose of 207 mg/kg; type: functional; in short: as §3
# [31] = test system: Mus musculus; experiment: Percent of the tonic seizures after 3h in the 3-mercaptopropionic acid test at a dose of 207 mg/kg; type: functional; in short: as §2
# [32] = test system: Mus musculus; experiment: The average latency on the onset of the seizures compared to the controls after 3h in the strychnine test at a dose of 207 mg/kg; type: functional; in short: as §3
# [33] = test system: Mus musculus; experiment: Percent of the tonic seizures after 30 min in the 3-mercaptopropionic acid test at a dose of 207 mg/kg; type: functional; in short: as §2
# [34] = test system: Mus musculus; experiment: Compound was tested for anticonvulsant activity in maximal electroshock seizure(MES) test after 30 min upon intraperitoneal administration to mice at a dose of 166 mg/kg; Animals protected / Animals tested = 3/9; type: functional; in short: as §1
# [35] = test system: Mus musculus; experiment: Compound was tested for anticonvulsant activity in maximal electroshock seizure(MES) test after 30 min upon intraperitoneal administration to mice at a dose of 58 mg/kg; Animals protected / Animals tested = 2/10; type: functional; in short: as §1
# [36] = test system: Mus musculus; experiment: Compound was tested for anticonvulsant activity in maximal electroshock seizure(MES) test after 3 hr upon intraperitoneal administration to mice; type: functional; conditions: ip; in short: as §1
# [37] = test system: Mus musculus; experiment: Compound was tested for anticonvulsant activity in maximal electroshock seizure(MES) test after 30 min upon intraperitoneal administration to mice at a dose of 750 mg/kg; type: functional; conditions: ip, 0.5 h; in short: as §1
smiles,measurement,setting,value
O=C(CNC(=O)OCc1ccccc1)Nc1ccccc1,Protected/tested,[1],4
same,Protected/tested,[2],3
same,Log Ko,[3],3.49
CC(C)NC(=O)CNC(=O)OCc1ccccc1,ED50,[4],9.5 mg/kg
same,Log Ko,[3],2.65
same,ED50,[5],14 mg/kg
O=C(O)CNC(=O)OCc1ccccc1,Protected/tested,[6],2
same,Tonic seizures,[7],45%
same,Tonic seizures,[8],27%
same,Tonic seizures,[9],33%
same,Average latency,[10],150%
same,ED50,[4],56.5 mg/kg
same,Average latency,[11],142%
same,Tonic seizures,[12],55%
COC(=O)CNC(=O)OCc1ccccc1,Protected/tested,[13],2
same,ED50,[14],16.5 mg/kg
same,Average latency,[15],154%
same,Average latency,[16],139%
same,Log Ko,[3],2.64
CC(C)(C)NC(=O)CNC(=O)OCc1ccccc1,Protected/tested,[17],4
same,Log Ko,[3],3.25
same,ED50,[5],39.4 mg/kg
O=C(CNC(=O)OCc1ccccc1)NC1CCCCC1,Protected/tested,[18],3
same,Log Ko,[3],3.7
same,ED50,[5],33.4 mg/kg
CCCCCCCCCCNC(=O)CNC(=O)OCc1ccccc1,Protected/tested,[19],2
same,Protected/tested,[20],3
same,Log Ko,[3],> 5
O=C(CNC(=O)OCc1ccccc1)OCc1ccccc1,Protected/tested,[21],4
same,Protected/tested,[22],6
same,Log Ko,[3],4.35
CCCCCCCCCCOC(=O)CNC(=O)OCc1ccccc1,Protected/tested,[23],5
same,Protected/tested,[24],1
same,Log Ko,[3],> 5
Cc1ccc(NC(=O)CNC(=O)OCc2ccccc2)cc1,Protected/tested,[25],0
same,ED50,[4],27.4 mg/kg
same,Log Ko,[3],3.99
COC(=O)CNC(=O)CCc1ccccc1,Protected/tested,[26],4
same,Log Ko,[3],2.37
same,Protected/tested,[27],3
Cc1ccccc1NC(=O)CNC(=O)OCc1ccccc1,Protected/tested,[28],1
same,ED50,[4],74.3 mg/kg
same,Log Ko,[3],3.49
O=C(CNC(=O)OCc1ccccc1)NCCc1ccccc1,ED50,[4],16.6 mg/kg
same,Log Ko,[3],3.88
same,ED50,[5],8.1 mg/kg
NC(=O)CNC(=O)OCc1ccccc1,ED50,[4],8.3 mg/kg
same,Log Ko,[3],1.52
same,ED50,[5],15.2 mg/kg
CNC(=O)CNC(=O)OCc1ccccc1,ED50,[4],7.8 mg/kg
same,Log Ko,[3],2.03
same,ED50,[5],13.6 mg/kg
O=C(O)CNC(=O)CCc1ccccc1 [HYDROCINNAMOYLGLYCINE],Protected/tested,[29],6
same,Average latency,[30],99%
same,Tonic seizures,[31],100%
same,Average latency,[32],96%
same,Tonic seizures,[33],80%
same,Protected/tested,[34],3
CCCCCNCC(N)=O [MILACEMIDE],Protected/tested,[35],2
same,ED50,[4],30.2 mg/kg
O=C1NC(=O)C(c2ccccc2)(c2ccccc2)N1 [PHENYTOIN],ED50,[36],3 mg/kg
same,ED50,[5],3.5 mg/kg
CCCC(CCC)C(=O)O [VALPROIC ACID],ED50,[37],44.5 mg/kg
same,ED50,[14],80.6 mg/kg
CCCC(CCC)C(N)=O [VALPROMIDE],ED50,[37],14.9 mg/kg
same,ED50,[14],11.4 mg/kg
